Data reported in article PMC6099444 (Journal of Clinical Pharmacology, 2018).
“Also recorded” adds a separate entry of the source.

How the values were obtained:
Assay type in all cases: in vivo, human
[1] = Plasma pharmacokinetics, phase 1b multiple-dose drug-drug interaction study; settings: for plasma exposure on coadministration, result in words: verinurad: with allopurinol 300 mg, colchicine: with verinurad 10 mg
Method in brief: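 Adult males with gout were randomized 1:1 to two sequences. They took a once-daily oral xanthine oxidase inhibitor 300 mg or urate reabsorption inhibitor 10 mg alone (days 1–7), both (days 8–14), then the other agent (days 15–21). Fasted overnight, no food 4 h postdose. Plasma was sampled days −1, 7, 14, 21 predose to 24 h. Parent and metabolite were measured by LC-MS/MS (methanol precipitation, isotope internal standards). Noncompartmental Tmax, Cmax, AUC0‐24; geometric LS mean ratio combo/alone.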

Urine pharmacokinetics = settings: for Ae0‐24: urine; for Ae0‐24 / CLR0‐24: geometric LS mean (95% CI)
urine uric acid = experiment: Urine uric acid pharmacodynamics; settings: for CLUR, Mean (SD) / FEUA, Mean (SD) / AeUR, Change From Baseline (%) / CLUR, Change From Baseline (%) / FEUA, Change From Baseline (%) / AeUR, Mean (SD) / AeUR, %Change From Baseline / CLUR, %Change From Baseline / FEUA, %Change From Baseline: ALLO 300 mg or both; for AeUR, Change From Baseline (%) / CLUR, Change From Baseline (%) / FEUA, Change From Baseline (%) / AeUR, %Change From Baseline / CLUR, %Change From Baseline / FEUA, %Change From Baseline: mean (SD)
Method in brief: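 Total-catch urine was collected days 1, 7, 8, 14, 21 in intervals from 0–1 to 22–24 h postdose. Water: 240 mL on waking and at 22 h, 160 mL frequently postdose. Uric acid and creatinine were assayed centrally. AeUR = concentration × volume; CLUR = AeUR/plasma urate AUC same interval; fractional excretion = (CLUR/CrCl) × 100; rate = AeUR/interval hours. % change uses time-matched day −1 baseline.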

serum uric acid = experiment: Serum uric acid pharmacodynamics in adult male subjects with gout; settings: verinurad 10 mg, allopurinol 300 mg, once daily for 7 days, alone or combined
Method in brief: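 Adult males with gout received a once-daily oral xanthine oxidase inhibitor 300 mg, a urate reabsorption inhibitor 10 mg, or both for 7 days each in a randomized crossover sequence. Fasted overnight before sampling. Serum was drawn days 7, 14, 21 predose to 24 h postdose, with extra predose points day 1, and uric acid measured by a central lab. Read-out is maximum % change from time-matched day −1 baseline.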

[2] = VERU 10 mg + ALLO 300 mg compared with allopurinol alone
[3] = treatment ALLO 300 mg once daily
[4] = treatment VERU 10 mg + ALLO 300 mg once daily
[5] = VERU 10 mg + ALLO 300 mg compared with allopurinol alone, plasma
[6] = VERU 10 mg + ALLO 300 mg compared with allopurinol alone, plasma, listed as oxypurinol
[7] = 0‐ to 12‐hour interval, VERU 10 mg
[8] = 0‐ to 12‐hour interval, multiple daily doses VERU 10 mg
[9] = 0‐ to 24‐hour interval, VERU 10 mg
[10] = 12‐ to 24‐hour interval, VERU 10 mg
[11] = treatment VERU 10 mg once daily

## COc1cc2c(c(OC)c1OC)-c1ccc(OC)c(=O)cc1[C@@H](NC(C)=O)CC2 [Colchicine, colchicine, reference compound]
[1]
  plasma exposure on coadministration, result in words: unaltered

## O=c1[nH]c(=O)c2c[nH]nc2[nH]1 [Oxypurinol, oxypurinol]
Urine pharmacokinetics; [2]
  increase in renal clearance on coadministration of verinurad: 93%
  increase in urinary excretion on coadministration of verinurad: 19%
Urine pharmacokinetics; [3]
  Ae0‐24: 231 (216‐248) mg
Urine pharmacokinetics; [4]
  Ae0‐24: 275 (262‐290) mg
[1]; [5]
  decrease in AUC on coadministration of verinurad: 38%
  decrease in Cmax on coadministration of verinurad: 32%
[1]; [6]
  decrease in AUC on coadministration of verinurad: approximately 38%
  decrease in Cmax on coadministration of verinurad: approximately 32%
[1]; male, human, plasma, oral, 300 mg
  Cmax: 12800 ng/mL

## Oc1ncnc2[nH]ncc12 [Allopurinol, allopurinol]
Urine uric acid; 0-24 h, allopurinol 300 mg
  decrease in 24 hr fractional excretion of urate compared with baseline: 12.0%
  decrease in CLUR compared with baseline: 8.5%
Urine uric acid; 0-24 h, allopurinol 300 mg alone or with verinurad 10 mg
  decrease in 24‐hour AeUR compared with baseline: 47.4%
Urine uric acid; [7]
  CLUR, Mean (SD): 6.50 (1.18) mL/min
  FEUA, Mean (SD): 4.06 (0.47) %
  AeUR, Change From Baseline (%): −46.8 (7.3) %
  CLUR, Change From Baseline (%): −6.0 (12.0) %
  FEUA, Change From Baseline (%): −9.7 (9.2) %
Urine uric acid; [8]
  AeUR, Mean (SD): 231 (45) mg
Urine uric acid; [9]
  AeUR, Mean (SD): 363 (73) mg
  CLUR, Mean (SD): 5.00 (1.13) mL/min
  FEUA, Mean (SD): 3.69 (0.59) %
  AeUR, %Change From Baseline: −47.4 (7.6) %
  CLUR, %Change From Baseline: −8.50 (14.8) %
  FEUA, %Change From Baseline: −12.0 (12.2) %
Urine uric acid; 2‐3 hour urine collection interval postdose, allopurinol 300 mg
  decrease in rate of uric acid excretion: 46%
Urine uric acid; [10]
  CLUR, Mean (SD): 3.62 (1.30) mL/min
  FEUA, Mean (SD): 3.19 (0.62) %
  AeUR, Change From Baseline (%): −45.4 (14.5) %
  CLUR, Change From Baseline (%): −9.4 (23.2) %
  FEUA, Change From Baseline (%): −7.6 (14.6) %
Urine uric acid; highest mean rate, 2‐3 hour urine collection interval postdose (combination 2‐3 and 3‐4 hour), verinurad 10 mg, allopurinol 300 mg
  maximum rate of uric acid excreted in urine compared with the maximum observed baseline rate: −46%
Urine pharmacokinetics; [3]
  Ae0‐24: 25.4 (22.1‐29.2) mg
Urine pharmacokinetics; [4]
  Ae0‐24: 22.7 (19.2‐26.9) mg
Serum uric acid
  maximum decrease in serum urate: 43%
[1]; [2]
  AUC on coadministration of verinurad, result in words: unaffected; also recorded: unaltered
[1]; [5]
  increase in Cmax on coadministration of verinurad: 33%
[1]; treatment ALLO 300 mg once daily, plasma, geometric LS mean (95% CI)
  Cmax: 1.13 (0.89‐1.43) μg/mL

## CC(C)(Sc1ccncc1-c1ccc(C#N)c2ccccc12)C(=O)O [Verinurad]
Urine uric acid; [7]
  CLUR, Mean (SD): 16.3 (4.57) mL/min
  FEUA, Mean (SD): 11.6 (3.77) %
  AeUR, Change From Baseline (%): 21.4 (23.3) %
  CLUR, Change From Baseline (%): 153 (77.0) %
  FEUA, Change From Baseline (%): 160 (96.6) %
Urine uric acid; [8]
  AeUR, Mean (SD): 490 (71) mg
Urine uric acid; [9]
  AeUR, Mean (SD): 739 (84) mg
  CLUR, Mean (SD): 11.5 (2.74) mL/min
  FEUA, Mean (SD): 9.19 (3.28) %
  AeUR, %Change From Baseline: 9.9 (21.5) %
  CLUR, %Change From Baseline: 122 (105) %
  FEUA, %Change From Baseline: 77.4 (36.0) %
Urine uric acid; [10]
  AeUR, Mean (SD): 250 (52) mg
  CLUR, Mean (SD): 6.74 (0.96) mL/min
  FEUA, Mean (SD): 5.88 (1.78) %
  AeUR, Change From Baseline (%): 4.2 (48.0) %
  CLUR, Change From Baseline (%): 95.5 (148) %
  FEUA, Change From Baseline (%): 49.9 (21.9) %
Urine pharmacokinetics; [4]
  CLR0‐24: 9.75 (7.73‐12.3) mL/min
  Ae0‐24: 67.2 (51.7‐87.4) μg
Urine pharmacokinetics; [11]
  CLR0‐24: 9.28 (7.43‐11.6) mL/min
  Ae0‐24: 66.8 (51.8‐86.1) μg
Serum uric acid
  maximum decrease in serum urate: 51%
[1]
  plasma exposure on coadministration, result in words: unaffected
